Consider 24 molecules from ChEMBL document CHEMBL3352534, “A prodrug strategy for the oral delivery of a poorly soluble HCV NS5B thumb pocket 1 polymerase inhibitor using self-emulsifying drug delivery systems (SEDDS)” (Bioorg Med Chem Lett, 2015).

Bounds are passed on as bounds.

Series [1] can be described thus: Prodrug conversion in simulated gastric fluid assessed as half life. The series is classed as ADME. The conditions noted are these: simulated gi fluid. Summed up: (§1)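 Incubations used 2 µM compound at 37 °C in either SGF (0.2% NaCl/HCl, pH 1.2, pepsin 3.2 mg/mL) or SIF (KH2PO4/NaOH, pH 7.5, pancreatin 10 mg/mL). Samples were quenched 1:2 with acetonitrile/methanol 1:1 and analysed by HPLC. t1/2 = 0.693/first-order disappearance rate.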

Series [2] concerns Liver microsome. Nature of the series: Prodrug conversion in human liver microsomes assessed as half life.
For series [3], the system named is Liver microsome. Put plainly: Prodrug conversion in rat liver microsomes assessed as half life.
Series [4] can be described thus: Prodrug solubility in solutol. Type of series: ADME.
Series [5] is described as follows: Prodrug solubility in capmul. Type of series: ADME.
Series [6] is described as follows: Prodrug solubility in Labrasol. The series is classed as ADME.
Series [7] can be described thus: Prodrug solubility in PEG400. Type of series: ADME.
Series [8] in a line: Prodrug conversion in simulated intestinal fluid assessed as half life. The series is classed as ADME. The conditions noted are these: simulated gi fluid. Summed up:
as §1

The subject of a further series is Intestine. Put plainly: Prodrug conversion in rat intestinal microsomes assessed as half life.
Series [9] has as its system Plasma. Put plainly: Prodrug conversion in rat plasma assessed as half life. Type of series: ADME, cell-free. The gist of the method:
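Rat plasma (from centrifuged whole blood) was incubated with 2 µM compound at 37 °C. Samples were quenched 1:3 with acetonitrile/methanol 1:1, centrifuged and analysed by HPLC-PDA. Half-life was taken as 0.693/first-order rate of loss of the starting compound.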

Series [10] is described as follows: Prodrug conversion in human intestinal microsomes assessed as half life.
Series [11] deals with Plasma. Nature of the series: Prodrug conversion in human plasma assessed as half life.
The subject of series [12] is Rattus norvegicus. Nature of the series: AUC in rat plasma assessed as (E)-3-(4-(1-(2-(5-chloropyrimidin-2-yl)-3-cyclopentyl-1-methyl-1H-indole-6-carboxamido)cyclobutanecarboxamido)-2-ethoxyphenyl)acrylic acid at 10 mg/kg, po using 10.6% PEG400, 5.4% Cremophor EL, 2.6% Labrasol, 1.4% Capmul MCM in water (80%) vehicle. Type of series: ADME, organism-based. Further details: dose 10 mg/kg, route oral. The following applies: in vivo. Summed up: (§2)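 Fasted rats were given a single 10 mg/kg oral dose, with n = 3 per dose and route. Plasma was extracted by solid-phase extraction. Analysis used HPLC with diode-array UV (200–400 nm, peak height at best S/N) or LC/MS. Calibration standards were made in blank plasma, with LOQ 7–14 ng/mL. Parameters came from noncompartmental analysis.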

Series [13] relates to Rattus norvegicus. Put plainly: Cmax in rat plasma assessed as (E)-3-(4-(1-(2-(5-chloropyrimidin-2-yl)-3-cyclopentyl-1-methyl-1H-indole-6-carboxamido)cyclobutanecarboxamido)-2-ethoxyphenyl)acrylic acid at 10 mg/kg, po using 10.6% PEG400, 5.4% Cremophor EL, 2.6% Labrasol, 1.4% Capmul MCM in water (80%) vehicle. Type of series: ADME, organism-based. The conditions noted are these: in vivo. Further details: dose 10 mg/kg, route oral. Summed up:
as §2

Series [14] in a line: AUC in rat plasma at 10 mg/kg, po using 10.6% PEG400, 5.4% Cremophor EL, 2.6% Labrasol, 1.4% Capmul MCM in water (80%) vehicle. The series is classed as ADME, organism-based. More on the design: dose 10 mg/kg, route oral. The following applies: plasma. Summed up: as §2
A short description of series [15]: Cmax in rat plasma at 10 mg/kg, po using 10.6% PEG400, 5.4% Cremophor EL, 2.6% Labrasol, 1.4% Capmul MCM in water (80%) vehicle. The series is classed as ADME, organism-based. More on the design: dose 10 mg/kg, route oral. The following applies: plasma. The gist of the method:
as §2

As to `CCOc1cc(NC(=O)C2(NC(=O)c3ccc4c(C5CCCC5)c(-c5ncc(Cl)cn5)n(C)c4c3)CCC2)ccc1/C=C/C(=O)N[C@@H](CCCNC(=N)N)C(N)=O`, the t1/2 in series [1] is 0.467 h.
Consider `CCOC(=O)COC(=O)/C=C/c1ccc(NC(=O)C2(NC(=O)c3ccc4c(C5CCCC5)c(-c5ncc(Cl)cn5)n(C)c4c3)CCC2)cc1OCC`, for which the t1/2 with Liver microsome [2] was found to be 1.6 h; with Liver microsome [3], 2.45 h.
The corresponding values for `CCOc1cc(NC(=O)C2(NC(=O)c3ccc4c(C5CCCC5)c(-c5ncc(Cl)cn5)n(C)c4c3)CCC2)ccc1/C=C/C(=O)OCC(=O)OC` are 2.1 h and 2.08 h.
`CCOc1cc(NC(=O)C2(NC(=O)c3ccc4c(C5CCCC5)c(-c5ncc(Cl)cn5)n(C)c4c3)CCC2)ccc1/C=C/C(=O)OCC(=O)O`: the t1/2 in the series on Liver microsome [2] was found to be 3.1 h; in the series on Liver microsome [3] it was 1.17 h.
The like results for `CCOc1cc(NC(=O)C2(NC(=O)c3ccc4c(C5CCCC5)c(-c5ncc(Cl)cn5)n(C)c4c3)CCC2)ccc1/C=C/C(=O)N(C)CCO` were, in that order, 1.3 h and 2.25 h.
Take `CCCN(C)C(=O)COC(=O)/C=C/c1ccc(NC(=O)C2(NC(=O)c3ccc4c(C5CCCC5)c(-c5ncc(Cl)cn5)n(C)c4c3)CCC2)cc1OCC`: the solubility in [4], in series [5], in series [6] and in [7] was < 200 mg/mL in each case. Besides, the t1/2 with Liver microsome [2] and in the series on Liver microsome [3] was 0.317 h each time.
As to `CCOc1cc(NC(=O)C2(NC(=O)c3ccc4c(C5CCCC5)c(-c5ncc(Cl)cn5)n(C)c4c3)CCC2)ccc1/C=C/C(=O)N[C@@H](CCC(=O)O)C(N)=O`, the t1/2 is 0.533 h in series [1] and 4.23 h in series [8].
As to `CCOc1cc(NC(=O)C2(NC(=O)c3ccc4c(C5CCCC5)c(-c5ncc(Cl)cn5)n(C)c4c3)CCC2)ccc1/C=C/C(=O)OCCOc1ccccc1`, the t1/2 with Liver microsome [2] was > 5 h; with Liver microsome [3], 16.5 h.
For `CCOc1cc(NC(=O)C2(NC(=O)c3ccc4c(C5CCCC5)c(-c5ncc(Cl)cn5)n(C)c4c3)CCC2)ccc1/C=C/C(=O)NCCO`, the figures for the t1/2 in the series with Liver microsome [2] and with Liver microsome [3] were 1.63 h and 1.48 h, respectively.
Consider `CCOc1cc(NC(=O)C2(NC(=O)c3ccc4c(C5CCCC5)c(-c5ncc(Cl)cn5)n(C)c4c3)CCC2)ccc1/C=C/C(=O)OCC(=O)OCc1ccccc1`, for which the t1/2 is 3.03 h in series [1]; 26.15 h in the series on Liver microsome [2]; 2.2 h in the series on Liver microsome [3]; 1.63 h in [8]; > 5 h with Intestine; 6.6 h in the series with Plasma [9]. The t1/2 (in series [10]; in the series on Plasma [11]) was > 5 h throughout.
As for `CCOc1cc(NC(=O)C2(NC(=O)c3ccc4c(C5CCCC5)c(-c5ncc(Cl)cn5)n(C)c4c3)CCC2)ccc1/C=C/C(=O)OCC[N+](C)(C)C.[Br-]`, the t1/2 is 0.417 h in series [1], > 5 h in the series with Liver microsome [2] and 1.73 h in the series with Liver microsome [3].
Turning to `CCOc1cc(NC(=O)C2(NC(=O)c3ccc4c(C5CCCC5)c(-c5ncc(Cl)cn5)n(C)c4c3)CCC2)ccc1/C=C/C(=O)OC(=O)C[C@H](O)C(=O)O`, the t1/2 was found to be 5.57 h with Liver microsome [2] and 7.92 h in the series on Liver microsome [3].
Regarding `CCOc1cc(NC(=O)C2(NC(=O)c3ccc4c(C5CCCC5)c(-c5ncc(Cl)cn5)n(C)c4c3)CCC2)ccc1/C=C/C(=O)OCCNN1CCCC1`, the AUC with Rattus norvegicus [12] was 25.6 µM·h; in series [14] it was 0.06 µM·h. Moreover, the solubility in [4], in [5] and in series [6] was < 100 mg/mL throughout. For the same molecule, the t1/2 in the series on Liver microsome [2] stood at 0.683 h; in the series with Liver microsome [3], 0.783 h. Further, the Cmax with Rattus norvegicus [13] was 6100 nM; in series [15] it was 40 nM.
For `CCOc1cc(NC(=O)C2(NC(=O)c3ccc4c(C5CCCC5)c(-c5ncc(Cl)cn5)n(C)c4c3)CCC2)ccc1/C=C/C(=O)OCC(=O)OCc1ccc(Cl)cc1`, the figures for the t1/2 with Liver microsome [2] and in the series on Liver microsome [3] were 5.62 h and 11.4 h, respectively.
As for `CCOc1cc(NC(=O)C2(NC(=O)c3ccc4c(C5CCCC5)c(-c5ncc(Cl)cn5)n(C)c4c3)CCC2)ccc1/C=C/C(=O)N[C@@H](CC(=O)O)C(N)=O`, the t1/2 in series [1] is > 5 h; in [8], 0.067 h.
`CCOc1cc(NC(=O)C2(NC(=O)c3ccc4c(C5CCCC5)c(-c5ncc(Cl)cn5)n(C)c4c3)CCC2)ccc1/C=C/C(=O)OCCC(C)C`: the t1/2 in series [1] was 1.43 h; in the series with Liver microsome [2], > 5 h; in the series on Liver microsome [3], 1.42 h; in series [8] it was > 5 h; with Intestine it was > 5 h; with Plasma [9] it was 18.02 h. Besides, the t1/2 in series [10] is > 5 h; with Plasma [11], 6.18 h.
Consider `CCOc1cc(NC(=O)C2(NC(=O)c3ccc4c(C5CCCC5)c(-c5ncc(Cl)cn5)n(C)c4c3)CCC2)ccc1/C=C/C(=O)OCCOCCOC`, for which the figures for the AUC (with Rattus norvegicus [12]; in series [14]) were 23.1 µM·h and 0.1 µM·h, respectively. The solubility in [4] was < 100 mg/mL; in series [5], < 60 mg/mL; in series [6], < 30 mg/mL. Moreover, the t1/2 came out at 0.85 h in the series with Liver microsome [2] and 1.07 h in the series on Liver microsome [3]. For the same molecule, the values for the Cmax (in the series on Rattus norvegicus [13]; in series [15]) were 4600 nM and 30 nM, respectively.
In the case of `CCCOC(=O)/C=C/c1ccc(NC(=O)C2(NC(=O)c3ccc4c(C5CCCC5)c(-c5ncc(Cl)cn5)n(C)c4c3)CCC2)cc1OCC`, the t1/2 in [1] is 2.23 h; in the series on Liver microsome [2], > 5 h; with Liver microsome [3], 0.35 h; in series [8], > 5 h; in the series on Intestine, > 5 h; with Plasma [9], 15.2 h. In addition, the t1/2 (in series [10]; with Plasma [11]) was > 5 h each time.
With `CCCCCCOC(=O)/C=C/c1ccc(NC(=O)C2(NC(=O)c3ccc4c(C5CCCC5)c(-c5ncc(Cl)cn5)n(C)c4c3)CCC2)cc1OCC`, the AUC in the series on Rattus norvegicus [12] amounted to 3.2 µM·h; in series [14], 2.2 µM·h. In addition, the t1/2 in [1] is 0.883 h; in the series with Liver microsome [2], 17.88 h; with Liver microsome [3] it was 12.7 h. In addition, the Cmax turned out to be 200 nM in the series on Rattus norvegicus [13] and 400 nM in [15].
Regarding `CCCCOC(=O)COC(=O)/C=C/c1ccc(NC(=O)C2(NC(=O)c3ccc4c(C5CCCC5)c(-c5ncc(Cl)cn5)n(C)c4c3)CCC2)cc1OCC`, the t1/2 in the series on Liver microsome [2] amounted to 5.98 h; with Liver microsome [3], 15.8 h.
Take `CCOc1cc(NC(=O)C2(NC(=O)c3ccc4c(C5CCCC5)c(-c5ncc(Cl)cn5)n(C)c4c3)CCC2)ccc1/C=C/C(=O)OCc1ccccc1`: the t1/2 is 1.83 h in series [1]; > 5 h with Liver microsome [2]; 2.17 h in the series with Liver microsome [3]; > 5 h in series [8]; > 5 h in the series on Intestine; 2.23 h in the series on Plasma [9]. Moreover, the t1/2 (in series [10]; in the series on Plasma [11]) was > 5 h throughout.
For the molecule `CCOc1cc(NC(=O)C2(NC(=O)c3ccc4c(C5CCCC5)c(-c5ncc(Cl)cn5)n(C)c4c3)CCC2)ccc1/C=C/C(=O)OCOC(=O)C(C)(C)C`, the AUC in the series on Rattus norvegicus [12] came to 19.6 µM·h; in [14], 0.3 µM·h. Further, the t1/2 in series [1] is < 0.033 h; in the series with Liver microsome [2] it was 4.12 h; with Liver microsome [3], 5.6 h. Moreover, the values for the Cmax (with Rattus norvegicus [13]; in series [15]) were 1700 nM and 40 nM, respectively.
For the molecule `CCOC(=O)/C=C/c1ccc(NC(=O)C2(NC(=O)c3ccc4c(C5CCCC5)c(-c5ncc(Cl)cn5)n(C)c4c3)CCC2)cc1OCC`, the t1/2 in series [1] is 0.333 h; in the series with Liver microsome [2], > 5 h; in the series on Liver microsome [3], 3.07 h; in series [8], > 5 h; in the series on Intestine, > 5 h; in the series on Plasma [9], 8.18 h. For the same molecule, the t1/2 (in series [10]; with Plasma [11]) was > 5 h in each case.
For `CCOc1cc(NC(=O)C2(NC(=O)c3ccc4c(C5CCCC5)c(-c5ncc(Cl)cn5)n(C)c4c3)CCC2)ccc1/C=C/C(=O)OCC(Cl)(Cl)Cl`, the t1/2 in series [1] is 1.75 h; with Liver microsome [2] it was > 5 h; in the series with Liver microsome [3] it was 0.233 h; in series [8], > 5 h; with Intestine, > 5 h; in the series on Plasma [9], 1.3 h. Further, the t1/2 (in series [10]; with Plasma [11]) was > 5 h in each case.

One may read the solubility as how much of the substance goes into solution per volume. In general, AUC refers to concentration integrated over time. Usually Cmax stands for the maximum level reached in the sampled fluid or tissue.
